Laboratory results reported in PubChem BioAssay AID493134 (Broad Institute, 2011).
Where “and” joins values, the source holds several entries; their conditions need not be identical. Identical values can stand only once. Calls of active or inactive are those of the source.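 How the source made its calls: active means growth inhibition with fitted half-maximal dose at or below ten times the top tested dose; inconclusive means flat curve with inhibition of 30 to 70%, or poor fit; inactive means the rest.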

Assays:
[1] = single-agent antifungal activity, Candida albicans – CaCi-2 strain, Alamar Blue, dry powder, set 7, counter-screen for antifungal drug resistance project, dose response (AID 493134); conditions: C. albicans CaCi-2 growth, Alamar Blue fluorescence, 48 h
Procedure, shortened: (§1)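 Test system: fluconazole-resistant clinical Candida albicans isolate CaCi-2; Medium: fluconazole-free RPMI-based defined medium; Incubation: 48 h compound exposure at 37 °C; Technique: Alamar Blue fluorescence, 544/590 nm.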

[2] = test system: C. albicans CaCi-2 (fluconazole-resistant clinical isolate) growth, Alamar Blue fluorescence, 48 h; assay: as above
Procedure, shortened: as §1

Row | SMILES | activity change, negative = inhibition ([1]; at 26 µM (top of the series)) | also measured
1 | CCOC(=O)Cn1nc(-c2ccccc2)c2ccccc21 | -5.31% (inactive) | –
2 | COC(=O)Cn1nc(-c2ccccc2)c2cc(OC)ccc21 | – | AC50 [2]: 20.3 µM
3 | CN(C)C(=O)Cn1nc(-c2ccccc2)c2ccccc21 | -25% (inactive) | –
4 | COC(=O)Cn1nc(-c2ccccc2)c2ccccc21 | -5.47% (inactive) | –
5 | COC(=O)Cn1nc(-c2cccc(C)c2)c2ccccc21 | 7.2% (inactive) | –
6 | COC(=O)Cn1nc(-c2ccc(C(F)(F)F)cc2)c2ccccc21 | 4.42% (inactive) | –
7 | COC(=O)Cn1nc(-c2ccccc2C)c2ccccc21 | -21.2% (inactive) | –
8 | O=C(Cn1c2ccccc2c2nc3n(c(=O)c21)CCS3)N1CCCC1 | -14.3% (inactive) and -26.7% (inactive) | –
9 | COC(=O)Cn1nc(-c2cccc(F)c2)c2ccccc21 | 16% (inactive) | –
10 | CC(C)OC(=O)Cn1nc(-c2ccccc2)c2ccccc21 | -0.006% (inactive) | –
11 | COC(=O)Cn1nc(-c2ccccc2)c2ccc(OC)cc21 | -26.5% (inactive) | –
12 | COCCn1nc(-c2ccccc2)c2ccccc21 | -0.717% (inactive) | –
13 | COC(=O)Cn1nc(-c2ccccc2)c2cc(C)ccc21 | 2.54% (inactive) | –
14 | COC(=O)Cn1nc(-c2ccccc2)c2cc(F)ccc21 | -6.49% (inactive) | –
15 | COC(=O)Cn1nc(-c2ccccc2OC)c2ccccc21 | -23.3% (inactive) | –
16 | N#CCn1nc(-c2ccccc2)c2ccccc21 | 11% (inactive) | –
17 | COC(=O)Cn1nc(-c2ccccc2)c2ccc(F)cc21 | 5.28% (inactive) | –
18 | COC(=O)Cn1nc(-c2cncnc2)c2ccccc21 | – | activity change, negative = inhibition ([1]; at 19.5 µM (top of the series)): 7.98% (inactive)
19 | COC(=O)Cn1nc(-c2ccccc2)c2ccc(C(F)(F)F)cc21 | – | AC50 [2]: 16.4 µM
20 | COC(=O)Cn1nc(-c2ccccc2)c2ccc(C)cc21 | 0.047% (inactive) | –
21 | COC(=O)Cn1c2ccccc2c2nc3n(c(=O)c21)CCS3 | – | AC50 [2]: > 26 µM (inactive)
22 | O=C(Cn1nc(-c2ccccc2)c2ccccc21)Oc1ccccc1 | 6.4% (inactive) | –
23 | CC(C)(C)OC(=O)Cn1nc(-c2ccccc2)c2ccccc21 | -0.465% (inactive) | –
24 | COC(=O)Cn1nc(-c2ccccc2)c2ccc(C#N)cc21 | 21.8% (inactive) | –
25 | c1ccc(-c2nn(Cc3nn[nH]n3)c3ccccc23)cc1 | 9.64% (inactive) | –
26 | COC(=O)Cn1nc(-c2cccc(OC)c2)c2ccccc21 | -0.691% (inactive) | –
